Reference: ChEMBL document CHEMBL4257457, “N-Heterocyclic borneol derivatives as inhibitors of Marburg virus glycoprotein-mediated VSIV pseudotype entry” (Medchemcomm, 2017)

What was measured:
[1] = Selectivity ratio of IC50 for Marburg virus envelope glycoprotein-mediated cell entry in rVSIV-deltaG-MarV-GP pseuotype virus infected HEK293 cells to IC50 for Vesicular stomatitis Indiana virus envelope glycoprotein-mediated cell entry in rVSIV-deltaG-G pseudotype virus infected HEK293 cells
Outline: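 Specificity coefficient is IC50 for rVSIV-ΔG-MarV-GP divided by IC50 for rVSIV-ΔG-G. Each IC50 came from HEK293 cells infected with that pseudotype (same VSIV capsid, different glycoprotein) with or without compound, at low-toxicity concentrations. Transduced luciferase was measured 24 h post-infection.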

[2] = Selectivity index, ratio of CC50 for HEK293 cells to IC50 for Marburg virus envelope glycoprotein-mediated cell entry in rVSIV-deltaG-MarV-GP pseuotype virus infected HEK293 cells; assay type: toxicity; settings: human, read-out: Ratio CC50/IC50
Outline: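 Selectivity index is CC50 divided by IC50 against the MARV-GP pseudotype. CC50 came from an MTT assay on HEK293 cells. For IC50, HEK293 cells were infected with rVSIV-ΔG-MarV-GP with or without compound, across a low-toxicity concentration range chosen from CC50. The luciferase signal was read 24 h post-infection.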

HEK293 = test: Cytotoxicity against HEK293 cells assessed as reduction in cell viability after 48 hrs by MTT assay; assay type: cell-based; settings: human, hek293, 48 h
Outline: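 HEK293 target cells were exposed to the compounds and viability was read by MTT assay.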

SMILES	Ratio IC50 [1]	selectivity ratio [2]	CC50 (HEK293)
CC1(C)[C@H]2CC[C@]1(C)[C@H](OC(=O)CCN1CCCCC1)C2	14	35	302 µM
CN1CCN(CCC(=O)O[C@@H]2C[C@@H]3CC[C@@]2(C)C3(C)C)CC1	16	20	421 µM
CC1(C)[C@H]2CC[C@]1(C)[C@H](OC(=O)CN1CCOCC1)C2	1	5	1280 µM
CN1CCN(CC(=O)O[C@@H]2C[C@@H]3CC[C@@]2(C)C3(C)C)CC1	4	14	637 µM
CC1(C)[C@H]2CC[C@]1(C)[C@H](OC(=O)CCN1CCOCC1)C2	3	5	406 µM
CC1CCN(CC(=O)O[C@@H]2C[C@@H]3CC[C@@]2(C)C3(C)C)CC1	3	9	240 µM
CCN1CCN(CCC(=O)O[C@@H]2C[C@@H]3CC[C@@]2(C)C3(C)C)CC1	11	47	474 µM
CC1(C)[C@H]2CC[C@]1(C)[C@H](OC(=O)CN1CCCC1)C2	5	9	480 µM
CC1(C)[C@H]2CC[C@]1(C)[C@H](O)C2 [(-)-BORNEOL]	> 3	> 14	> 3000 µM
CC1(C)[C@H]2CC[C@]1(C)[C@H](OC(=O)CCN1CCNCC1)C2	10	21	207 µM
CCCCN(CCCC)CC(=O)O[C@@H]1C[C@@H]2CC[C@@]1(C)C2(C)C	2	6	73 µM
CC1CCN(CCC(=O)O[C@@H]2C[C@@H]3CC[C@@]2(C)C3(C)C)CC1	34	60	215 µM
CCCCN(CCCC)CCC(=O)O[C@@H]1C[C@@H]2CC[C@@]1(C)C2(C)C	8	15	86 µM
CC1(C)[C@H]2CC[C@]1(C)[C@H](OC(=O)CCN1CCCC1)C2	2	59	684 µM
CCN1CCN(CC(=O)O[C@@H]2C[C@@H]3CC[C@@]2(C)C3(C)C)CC1	15	29	859 µM
COc1ccc(CCN(C)CCCC(C#N)(c2ccc(OC)c(OC)c2)C(C)C)cc1OC (configuration not stated)	–	–	280 µM
CC1(C)[C@H]2CC[C@]1(C)[C@H](OC(=O)CN1CCCCC1)C2	1	4	321 µM
CC1(C)[C@H]2CC[C@]1(C)[C@H](OC(=O)CN1CCNCC1)C2	3	18	361 µM
